Laboratory results published in ChEMBL document CHEMBL1140372, “Synthesis, structure-activity relationships, and biological properties of 1-heteroaryl-4-[omega-(1H-indol-3-yl)alkyl]piperazines, novel potential antipsychotics combining potent dopamine D2 receptor antagonism with potent serotonin reuptake inhibition” (J Med Chem, 2005).

What was measured:
D(2) dopamine receptor [1] = biological target: T1, D(2) dopamine receptor (Homo sapiens, UniProt P14416); test: In vitro inhibitory constant against [3H]spiperone binding to human dopamine D2 receptor expressed in CHO cells; assay type: cell-based
[2] = biological target: Sodium-dependent serotonin transporter (Rattus norvegicus, UniProt P31652); test: In vitro inhibitory constant against [3H]paroxetine binding to rat frontal cortex membrane serotonin reuptake site; assay type: tissue-based
How it was run: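 Rat frontal cortex membranes; serotonin reuptake sites labelled with [3H]paroxetine in competition binding. Ki (nM) calculated from at least three independent experiments.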

D(2) dopamine receptor [3] = biological target: T1, D(2) dopamine receptor; test: In vitro inhibitory constant against [3H]spiperone binding to human dopamine D2 receptor expressed in CHO cells; NA= not active; assay type: cell-based
How it was run: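 Membrane preparation from CHO cells transfected with human D2L receptor; competition binding against [3H]spiperone.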

[4] = biological target: Sodium-dependent serotonin transporter (Mus musculus) (UniProt Q60857); test: Effective dose against potentiation of 5-HTP induced serotonin syndrome in mice upon oral administration (Serotonin reuptake inhibitory activity); assay type: functional, organism-based
Sequence of Sodium-dependent serotonin transporter (Mus musculus) (Q60857 whole entry): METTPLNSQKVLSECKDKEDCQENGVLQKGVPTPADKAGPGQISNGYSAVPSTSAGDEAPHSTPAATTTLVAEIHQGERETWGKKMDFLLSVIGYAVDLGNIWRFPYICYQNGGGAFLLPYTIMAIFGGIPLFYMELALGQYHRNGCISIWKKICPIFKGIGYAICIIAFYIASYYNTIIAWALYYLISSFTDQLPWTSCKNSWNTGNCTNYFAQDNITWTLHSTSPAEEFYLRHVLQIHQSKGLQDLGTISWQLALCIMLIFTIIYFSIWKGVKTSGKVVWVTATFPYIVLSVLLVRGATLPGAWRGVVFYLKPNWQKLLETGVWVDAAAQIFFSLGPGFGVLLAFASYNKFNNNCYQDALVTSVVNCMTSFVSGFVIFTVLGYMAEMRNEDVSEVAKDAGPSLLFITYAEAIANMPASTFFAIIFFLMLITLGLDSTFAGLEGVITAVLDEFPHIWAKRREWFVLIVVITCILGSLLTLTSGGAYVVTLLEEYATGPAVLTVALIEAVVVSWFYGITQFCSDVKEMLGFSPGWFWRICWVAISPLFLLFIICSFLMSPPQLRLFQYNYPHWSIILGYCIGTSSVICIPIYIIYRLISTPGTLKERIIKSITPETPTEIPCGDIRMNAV

Sequence of Sodium-dependent serotonin transporter (P31652 whole entry): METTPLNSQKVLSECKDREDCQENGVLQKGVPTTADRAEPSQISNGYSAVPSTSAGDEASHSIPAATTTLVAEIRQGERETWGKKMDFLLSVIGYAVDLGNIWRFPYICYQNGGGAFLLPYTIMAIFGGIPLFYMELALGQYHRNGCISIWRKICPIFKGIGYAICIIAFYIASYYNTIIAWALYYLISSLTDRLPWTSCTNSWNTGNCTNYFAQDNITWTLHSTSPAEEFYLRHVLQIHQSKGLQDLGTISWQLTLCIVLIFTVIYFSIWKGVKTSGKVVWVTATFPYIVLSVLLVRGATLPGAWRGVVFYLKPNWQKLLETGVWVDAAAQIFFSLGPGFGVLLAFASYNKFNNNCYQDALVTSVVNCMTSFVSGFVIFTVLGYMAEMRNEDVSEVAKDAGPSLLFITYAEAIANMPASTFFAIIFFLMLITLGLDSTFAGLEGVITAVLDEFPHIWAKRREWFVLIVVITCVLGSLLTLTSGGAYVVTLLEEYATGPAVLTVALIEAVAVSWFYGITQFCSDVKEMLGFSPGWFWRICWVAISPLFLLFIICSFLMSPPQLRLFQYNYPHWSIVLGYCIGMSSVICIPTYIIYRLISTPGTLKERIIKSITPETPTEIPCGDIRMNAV
T1 sequence (P14416 whole entry): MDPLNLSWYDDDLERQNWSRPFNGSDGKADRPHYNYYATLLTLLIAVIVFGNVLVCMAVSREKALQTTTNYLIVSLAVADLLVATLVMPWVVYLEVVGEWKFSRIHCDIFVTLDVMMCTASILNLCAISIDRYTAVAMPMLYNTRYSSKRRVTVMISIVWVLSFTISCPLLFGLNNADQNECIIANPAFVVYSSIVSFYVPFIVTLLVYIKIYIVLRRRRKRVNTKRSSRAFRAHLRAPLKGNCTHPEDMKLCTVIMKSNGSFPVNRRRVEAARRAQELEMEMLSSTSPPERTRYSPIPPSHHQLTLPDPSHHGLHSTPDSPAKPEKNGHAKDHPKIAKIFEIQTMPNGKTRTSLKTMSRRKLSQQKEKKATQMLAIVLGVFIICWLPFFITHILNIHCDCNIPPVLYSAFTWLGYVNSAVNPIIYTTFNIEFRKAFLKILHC

| SMILES | Ki (D(2) dopamine receptor [1]) | Ki [2] | Ki (D(2) dopamine receptor [3]) | ED50 [4] |
| --- | --- | --- | --- | --- |
| CN1CCCc2c1cccc2N1CCN(CCCc2c[nH]c3ccccc23)CC1 | 90 nM | 7.4 nM | – | – |
| Clc1cccc2c(CCCN3CCN(c4cccc5c4OCCO5)CC3)c[nH]c12 | 15.5 nM | – | – | – |
| c1ccc2c(CCC3CCNCC3)c[nH]c2c1 [INDALPINE] | – | – | Not Active | – |
| c1cc2c(c(N3CCN(CCc4c[nH]c5ccccc45)CC3)c1)OCCO2 | 45 nM | 12 nM | – | – |
| Clc1ccc2[nH]cc(CCCN3CCN(c4cccc5c4OCCO5)CC3)c2c1 | 31.6 nM | 0.5 nM | – | – |
| CC1CNc2cccc(N3CCN(CCCc4c[nH]c5ccccc45)CC3)c2C1 (stereo unspecified) | 15 nM | 2.7 nM | – | > 100 mg/kg |
| CC1Oc2c(cccc2N2CCN(CCCc3c[nH]c4ccccc34)CC2)NC1=O (stereo unspecified) | 4.5 nM | 0.4 nM | – | 3 mg/kg |
| C[C@@H]1Oc2c(cccc2N2CCN(CCCc3c[nH]c4ccccc34)CC2)NC1=O | 1 nM | 1 nM | – | > 10 mg/kg |
| c1cc2c(c(N3CCN(CCCc4c[nH]c5ccccc45)CC3)c1)OCCO2 | 21 nM | – | – | 22 mg/kg |
| c1cc2c(c(N3CCN(CCCCCc4c[nH]c5ccccc45)CC3)c1)OCCO2 | 9.1 nM | – | – | – |
| COc1ccc2[nH]cc(CCCN3CCN(c4cccc5c4OCCO5)CC3)c2c1 | 15 nM | – | – | – |
| c1cc2c(c(N3CCN(CCCc4c[nH]c5ccccc45)CC3)c1)CCCO2 | 20.3 nM | – | – | 100 mg/kg |
| Clc1cccc2[nH]cc(CCCN3CCN(c4cccc5c4OCCO5)CC3)c12 | 24 nM | – | – | – |
| Cc1ccc2[nH]cc(CCCN3CCN(c4cccc5c4OCCO5)CC3)c2c1 | – | 0.4 nM | – | – |
| Fc1ccc2[nH]cc(CCCN3CCN(c4cccc5c4OCCO5)CC3)c2c1 | 19 nM | – | – | 2 mg/kg |
| Fc1cccc2c(CCCN3CCN(c4cccc5c4OCCO5)CC3)c[nH]c12 | 10.6 nM | – | – | 28.4 mg/kg |

| SMILES | Ki (D(2) dopamine receptor [1]) | Ki [2] | Ki (D(2) dopamine receptor [3]) | ED50 [4] |
| --- | --- | --- | --- | --- |
| Fc1ccc2c(CCCN3CCN(c4cccc5c4OCCO5)CC3)c[nH]c2c1 | – | – | – | 30 mg/kg |
| C[C@H]1Oc2c(cccc2N2CCN(CCCc3c[nH]c4ccccc34)CC2)NC1=O | 8.7 nM | 0.5 nM | – | 3 mg/kg |
| c1cc2c(c(N3CCN(CCCCc4c[nH]c5ccccc45)CC3)c1)OCCO2 | 5.1 nM | 60 nM | – | > 30 mg/kg |
| O=C1CCc2c(cccc2N2CCN(CCCc3c[nH]c4ccccc34)CC2)N1 | 11.4 nM | 1.5 nM | – | 9 mg/kg |
| CC1(C)Oc2c(cccc2N2CCN(CCCc3c[nH]c4ccccc34)CC2)NC1=O | 7.4 nM | 2.8 nM | – | 7.3 mg/kg |
| c1cc2c(c(N3CCN(CCCc4c[nH]c5ccccc45)CC3)c1)CCCN2 | 11.3 nM | 1.1 nM | – | 15 mg/kg |
| C[C@@H]1Oc2c(cccc2N2CCN(CCCc3c[nH]c4ccc(F)cc34)CC2)NC1=O | 4.7 nM | 0.7 nM | – | 0.7 mg/kg |
| Fc1cccc2[nH]cc(CCCN3CCN(c4cccc5c4OCCO5)CC3)c12 | 8.1 nM | – | – | 32 mg/kg |
| Cc1cccc2c(CCCN3CCN(c4cccc5c4OCCO5)CC3)c[nH]c12 | 15.9 nM | – | – | – |
| C[C@@H]1Oc2c(cccc2N2CCN(CCCc3c[nH]c4c(F)cccc34)CC2)NC1=O | 1 nM | 3 nM | – | 10 mg/kg |
| c1cc2c(c(N3CCN(CCCc4c[nH]c5ccccc45)CC3)c1)OCCN2 | 17.9 nM | 1.5 nM | – | 100 mg/kg |
| Clc1ccc2c(CCCN3CCN(c4cccc5c4OCCO5)CC3)c[nH]c2c1 | 2.1 nM | – | – | 86 mg/kg |
| O=C1COc2c(cccc2N2CCN(CCCc3c[nH]c4ccccc34)CC2)N1 | 4.3 nM | 0.6 nM | – | 30 mg/kg |
| C[C@H]1Oc2c(cccc2N2CCN(CCCc3c[nH]c4ccc(F)cc34)CC2)NC1=O | 6.9 nM | 0.2 nM | – | 0.15 mg/kg |
| CC1Oc2c(N3CCN(CCCc4c[nH]c5ccccc45)CC3)cccc2N(C)C1=O (stereo unspecified) | 35.7 nM | 1.4 nM | – | 5.6 mg/kg |
| C[C@H]1Oc2c(cccc2N2CCN(CCCc3c[nH]c4c(F)cccc34)CC2)NC1=O | 5.3 nM | 2.4 nM | – | 30 mg/kg |
